Results taken from article PMC2943235 (Circulation research, 2010).
Entries after “also recorded” stand apart in the source; their conditions may differ.

How the values were obtained:
THP-1 cells [1] = experiment: Cholesterol efflux from THP-1 cells, with or without LXR agonist; assay type: cell-based, human
THP-1 cells [2] = assay type: cell-based, human; details: (efflux from live cells minus fixed cells)/efflux from live cells x100%; 80 μg/ml; 4 h; compared with apoA-I
VCAM-1 = assay type: cell-based, mouse; details: 0.75 mg/ml; TNF-α-activated SVEC4/VCAM-1 cells
Summary of the method: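 SVEC4/VCAM-1 mouse endothelial cells were washed, then given test peptide, apoA-I or HDL at 0.75 mg/ml final for 18 h. TNF-α was added in serum-free medium (10 ng/ml final) for 5 h, and luciferase activity was measured. Activity was expressed per mg cellular protein, relative to vehicle-treated cells, as means ± SEM.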

| Substance | Capacity to support (ABCA1-dependent) cholesterol efflux, in words (THP-1 cells [1]) | Specificity of cholesterol efflux, in words (THP-1 cells [2]) | Inhibition of VCAM-1 expression, in words (VCAM-1) |
| --- | --- | --- | --- |
| EKLKAKLEELKAKLEELL- P- EKAKAALEEAKAKAEELA | very low overall capacity to support cholesterol efflux |  |  |
| EWLKELLEKLLEKLKELL- P- EWLKELLEKLLEKLKELL [ELK-1W] | modest capacity for the ABC-dependent efflux | exceptional specificity |  |
| EKLKALLEKLLAKLKELL P- EKLKALLEKLLAKLKELL [ELK-2A] |  |  | most active peptide |
| EKLKAKLEELKAKLEELL- P- EKLKAKLEELKAKLEELL [ELK-2A2K2E] | exceptional capacity to support cholesterol efflux, even exceeding that of apoA-I; also recorded: very active in ABCA1-dependent cholesterol efflux | exceptional specificity |  |
